Measured values reported in ChEMBL document CHEMBL1212851, “Baculiferins A-O, O-sulfated pyrrole alkaloids with anti-HIV-1 activity, from the Chinese marine sponge Iotrochota baculifera” (Bioorg Med Chem, 2010).
≈ marks a conversion by molar mass, not a printed value. Calls of active or inactive are those of the source. The calls are words filed in the database; no cut-off is given here.

Tests used:
[1] = tested on: BGC-823; assay: Cytotoxicity against human BGC823 cells; type: functional, cell-based
[2] = tested on: Human immunodeficiency virus 1; assay: Antiviral activity against HIV1 infected in human HEK293 cells assessed as inhibition of viral replication; type: functional, organism-based
Procedure, shortened: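 VSVG-pseudotyped HIV-luc virus system in HEK-293 cells, used to assess inhibition of HIV-1 replication.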

[3] = biological target: DNA dC->dU-editing enzyme APOBEC-3G (Homo sapiens) (UniProt Q9HC16); assay: Binding affinity to human recombinant APOBEC3G at 20 ug/ml
Procedure, shortened: (§1)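 Recombinant gp41, Vif or APOBEC3G each immobilized on a CM5 sensor chip in a separate flow cell. Binding monitored by surface plasmon resonance on a BIAcore instrument.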

[4] = tested on: Candida albicans; assay: Multidrug reversal activity in Candida albicans isolate GU5 assessed as brefeldin A MIC in presence of 30 uM compound expressing CDR1 and CDR2 by two fold dilution method
[5] = tested on: Human immunodeficiency virus 1; assay: Antiviral activity against HIV1 3B infected in human MAGI cells after 40 to 48 hrs assessed as inhibition of viral life cycle; type: functional, organism-based; settings: Human immunodeficiency virus 1, 3B
Procedure, shortened: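 HeLa-CD4-LTR-β-gal (MAGI) indicator cells plated at 6000 per well and infected with 2000 TCID50 HIV-1 IIIB. Compounds added in fourfold serial dilutions, five dilutions with four replicates each, at a final top concentration of half the 200 µg/mL stock dilution. Cells incubated 40–48 h at 37 °C in 5% CO2, then fixed, stained, and blue cells counted by microscopy. Single-round infection.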

[6] = tested on: Human immunodeficiency virus 1; assay: Antiviral activity against HIV1 3B infected in human MT4 cells after 5 days by p24 antigen detection assay; type: functional, organism-based; settings: Human immunodeficiency virus 1, 3B, MT4, 120 h
Procedure, shortened: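 MT-4 cells infected with 10000 TCID50 HIV-1 IIIB for 2 h at 37 °C, washed, then plated at 5 × 10^4 cells per well. Compounds added from 250 µg/mL in fivefold serial dilutions, five dilutions with four replicates each. Cultures held 5 d at 37 °C in 5% CO2. On day 3 half the supernatant was replaced with fresh compound or medium. On day 5 supernatant p24 measured, inhibition computed relative to virus control, and IC50 taken by linear regression.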

[7] = tested on: HCT-8; assay: Cytotoxicity against human HCT8 cells; type: functional, cell-based; settings: for IC50: pooled result: one value given for 4 cell lines, strains, targets or settings
[8] = tested on: Human immunodeficiency virus 1; assay: Binding affinity to HIV1 recombinant gp41 at 20 ug/ml; procedure, shortened: as §1
[9] = tested on: A549; assay: Cytotoxicity against human A549 cells; type: functional, cell-based
[10] = tested on: Candida albicans; assay: Effect on brefeldin A MIC against Candida albicans isolate GU4 in presence of 30 uM compound by two fold dilution method
[11] = tested on: A2780; assay: Cytotoxicity against human A2780 cells; type: functional, cell-based
[12] = tested on: Bel-7402; assay: Cytotoxicity against human Bel7402 cells; type: functional, cell-based
[13] = tested on: Human immunodeficiency virus 1; assay: Binding affinity to HIV1 recombinant Vif at 20 ug/ml; procedure, shortened: as §1

Chain of DNA dC->dU-editing enzyme APOBEC-3G (Homo sapiens) (Q9HC16 whole entry): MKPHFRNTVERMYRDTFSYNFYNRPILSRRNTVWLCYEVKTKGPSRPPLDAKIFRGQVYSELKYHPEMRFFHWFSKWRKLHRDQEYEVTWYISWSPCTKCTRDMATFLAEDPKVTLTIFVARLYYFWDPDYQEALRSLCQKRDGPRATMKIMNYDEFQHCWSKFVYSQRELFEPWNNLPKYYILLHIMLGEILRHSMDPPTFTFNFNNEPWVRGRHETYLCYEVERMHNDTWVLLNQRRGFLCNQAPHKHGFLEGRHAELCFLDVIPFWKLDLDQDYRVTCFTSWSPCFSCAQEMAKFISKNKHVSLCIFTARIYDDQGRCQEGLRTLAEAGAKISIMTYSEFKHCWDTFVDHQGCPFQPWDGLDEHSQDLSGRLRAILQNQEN

| Structure (SMILES) | RU [3] [pg/mm2] | MIC [4] [µg/mL] | IC50 [5] [µg/mL] | IC50 [6] [µg/mL] | RU [8] [pg/mm2] | MIC [10] [µg/mL] | RU [13] [pg/mm2] | Activity [1] | Activity [2] | Activity [7] | Activity [9] | Activity [11] | Activity [12] | IC50 [7] [µM] | IC50 [11] [µM] |
| --- | --- | --- | --- | --- | --- | --- | --- | --- | --- | --- | --- | --- | --- | --- | --- |
| O=C1C(c2ccc(O)c(O)c2)=C2C(=C(c3ccc(O)c(O)c3)C(=O)N2CCc2ccc(OS(=O)(=O)O)cc2)c2cc(O)c(O)cc21 | 765 |  |  |  | 1490 |  | 529 | inactive | inactive | inactive | inactive | inactive | inactive |  |  |
| O=C1C(c2ccc(O)c(O)c2)=C2C(=C(c3ccc(O)c(O)c3)C(=O)N2CCc2ccc(O)cc2)c2cc(O)c(O)cc21 [BACULIFERIN K] |  |  | < 0.4 | 5.5 (≈ 9.73 µM) | 523 |  | 448 | inactive | inactive | inactive | inactive | inactive | inactive |  |  |
| O=c1oc2cc(O)c(O)cc2c2c1[nH]c1c(=O)oc3cc(O)c(OS(=O)(=O)O)cc3c12 [BACULIFERIN O] |  |  |  |  |  |  |  |  | inactive |  |  | inactive |  | 33.1 |  |
| O=c1oc2cc(O)c(O)cc2c2c1[nH]c1c(=O)oc3cc(O)c(O)cc3c12 |  |  |  |  |  |  | 11.7 | inactive | inactive | inactive | inactive | inactive | inactive |  |  |
| O=C1C(c2ccc(O)c(O)c2)=C2C(=C(c3ccc(OS(=O)(=O)O)c(O)c3)C(=O)N2CCc2ccc(O)cc2)c2cc(O)c(O)cc21 |  |  |  |  | 1350 |  | 638 | inactive | inactive | inactive | inactive | inactive | inactive |  |  |
| O=C(O)CN1C(=O)C(c2ccc(O)c(O)c2)=C2C1=C(c1ccc(O)c(O)c1)C(=O)c1cc(O)c(O)cc12 [BACULIFERIN N] |  |  | < 0.1 | 4.4 (≈ 8.74 µM) | 953 |  | 597 | inactive | inactive | inactive | inactive | inactive | inactive |  |  |
| O=C(O)Cn1c2c(c3c1=C(c1ccc(O)c(O)c1)C(=O)c1cc(O)c(O)cc1-3)-c1cc(O)c(O)cc1C(=O)C=2c1ccc(O)c(O)c1 [BACULIFERIN L] | 2170 |  | 4.1 (≈ 6.45 µM) | 7 (≈ 11 µM) | 469 |  | 1980 | inactive | inactive | inactive | inactive | inactive | inactive |  |  |
| O=C(O)Cn1c2c(c3c1=C(c1ccc(O)c(O)c1)C(=O)c1cc(O)c(OS(=O)(=O)O)cc1-3)-c1cc(O)c(O)cc1C(=O)C=2c1ccc(O)c(O)c1 [BACULIFERIN M] | 2460 | 50 | 0.2 (≈ 0.279 µM) | 5 (≈ 6.99 µM) | 380 | 12.5 | 1900 |  | inactive |  |  | inactive |  | 65.8 |  |

Second part, led by results:

| RU [3] [pg/mm2] | MIC [4] [µg/mL] | IC50 [5] [µg/mL] | IC50 [6] [µg/mL] | RU [8] [pg/mm2] | MIC [10] [µg/mL] | RU [13] [pg/mm2] | Structure (SMILES) | Activity [1] | Activity [2] | Activity [7] | Activity [9] | Activity [11] | Activity [12] | IC50 [7] [µM] | IC50 [11] [µM] |
| --- | --- | --- | --- | --- | --- | --- | --- | --- | --- | --- | --- | --- | --- | --- | --- |
| -26.3 | 25 | > 25 | > 25 | -23 | 12.5 | -25.7 | O=C1C(c2ccc(O)c(O)c2)=c2c(c3c(n2CCc2ccc(O)cc2)=C(c2ccc(O)c(O)c2)C(=O)c2cc(O)c(O)cc2-3)-c2cc(O)c(O)cc21 [PURPURONE] | inactive | inactive | inactive | inactive | inactive | inactive |  |  |
| 171 | 50 | 3.7 (≈ 4.76 µM) | 7.6 (≈ 9.77 µM) | 17.1 | 12.5 | 111 | O=C1C(c2ccc(O)c(O)c2)=c2c(c3c(n2CCc2ccc(O)cc2)=C(c2ccc(O)c(O)c2)C(=O)c2cc(O)c(OS(=O)(=O)O)cc2-3)-c2cc(O)c(O)cc21 [BACULIFERIN A] | inactive | inactive | inactive | inactive | inactive | inactive |  |  |
| 578 |  | 1.3 (≈ 1.39 µM) | 1.4 (≈ 1.49 µM) | 76.2 |  | 259 | O=C1C(c2ccc(O)c(O)c2)=c2c(c3c(n2CCc2ccc(O)cc2)=C(c2ccc(O)c(OS(=O)(=O)O)c2)C(=O)c2cc(O)c(OS(=O)(=O)O)cc2-3)-c2cc(OS(=O)(=O)O)c(O)cc21 [BACULIFERIN H] | inactive | inactive | inactive | inactive | inactive | inactive |  |  |
| 886 |  | 1.2 (≈ 1.4 µM) | 8.4 (≈ 9.79 µM) | 116 |  | 296 | O=C1C(c2ccc(O)c(OS(=O)(=O)O)c2)=c2c(c3c(n2CCc2ccc(O)cc2)=C(c2ccc(O)c(OS(=O)(=O)O)c2)C(=O)c2cc(O)c(O)cc2-3)-c2cc(O)c(O)cc21 [BACULIFERIN C] | inactive | inactive | inactive | inactive | inactive | inactive |  |  |
| 992 | 50 | 2.7 (≈ 3.15 µM) | 4.6 (≈ 5.36 µM) | 109 | 12.5 | 362 | O=C1C(c2ccc(O)c(O)c2)=c2c(c3c(n2CCc2ccc(O)cc2)=C(c2ccc(O)c(OS(=O)(=O)O)c2)C(=O)c2cc(O)c(OS(=O)(=O)O)cc2-3)-c2cc(O)c(O)cc21 [BACULIFERIN E] | inactive | inactive | inactive | inactive | inactive | inactive |  |  |
| 89.7 | 50 | 1.3 (≈ 1.67 µM) | 2.2 (≈ 2.83 µM) | 12.9 | 12.5 | 152 | O=C1C(c2ccc(O)c(O)c2)=c2c(c3c(n2CCc2ccc(O)cc2)=C(c2ccc(O)c(OS(=O)(=O)O)c2)C(=O)c2cc(O)c(O)cc2-3)-c2cc(O)c(O)cc21 [BACULIFERIN B] | inactive | inactive | inactive | inactive | inactive | inactive |  |  |
| 992 | 50 | 2.7 (≈ 3.15 µM) | 4.6 (≈ 5.36 µM) | 109 | 12.5 | 362 | O=C1C(c2ccc(O)c(OS(=O)(=O)O)c2)=c2c(c3c(n2CCc2ccc(O)cc2)=C(c2ccc(O)c(O)c2)C(=O)c2cc(O)c(OS(=O)(=O)O)cc2-3)-c2cc(O)c(O)cc21 [BACULIFERIN F] | inactive | inactive | inactive | inactive | inactive | inactive |  |  |
|  | 50 |  |  |  | 12.5 |  | O=C1C(c2ccc(O)c(O)c2)=c2c(c3c(n2CCc2ccc(O)cc2)=C(c2ccc(O)c(O)c2)C(=O)c2cc(O)c(OS(=O)(=O)O)cc2-3)-c2cc(OS(=O)(=O)O)c(O)cc21 [BACULIFERIN D] | inactive | inactive | inactive | inactive | inactive | inactive |  |  |
| 572 |  | 4.4 (≈ 4.69 µM) | 3.2 (≈ 3.41 µM) | 125 |  | 447 | O=C1C(c2ccc(O)c(OS(=O)(=O)O)c2)=c2c(c3c(n2CCc2ccc(O)cc2)=C(c2ccc(O)c(OS(=O)(=O)O)c2)C(=O)c2cc(O)c(OS(=O)(=O)O)cc2-3)-c2cc(O)c(O)cc21 [BACULIFERIN G] |  | inactive |  |  |  |  | 19.7 | 19.7 |
